Bioassay records: PubChem, several laboratories
Sampled rows, rich in hits. Any-hit rate of the full collection: about 3.6%.
EBNA-1 inhibitor = blocks EBNA-1 binding to DNA. EBNA-1 DNA binding, fluorescence polarization. inhibition, % at 14.8 µM. 0.34% of 300,000 active; in the data active = inhibition above about 28%
ZTA counter = blocks Epstein-Barr virus ZTA, an EBNA-1 counter-screen | P03206 | ZTA-DNA binding, fluorescence polarization | inhibition, % at 11 µM | 0.15% of 320,000 active | AID 2234; in the data active = inhibition above about 33%
Target sequence (P03206 whole entry, looked up): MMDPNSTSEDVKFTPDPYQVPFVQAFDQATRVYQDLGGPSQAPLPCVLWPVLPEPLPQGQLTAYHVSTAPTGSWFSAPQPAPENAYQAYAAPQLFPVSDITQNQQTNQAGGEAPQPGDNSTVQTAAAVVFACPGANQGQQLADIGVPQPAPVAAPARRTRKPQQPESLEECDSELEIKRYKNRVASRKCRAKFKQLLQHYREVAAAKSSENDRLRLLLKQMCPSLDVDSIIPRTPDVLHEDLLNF
FID counter = displaces DNA intercalator in HCV helicase counter-screen. AID 1845. inhibition, % at 7.9 µM. DNA fluorescent intercalator displacement, fluorescence. 0.17% of 290,000 active; in the data active = inhibition above about 37%;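 also: 0% = vehicle and 100% = reference compound; higher means more ethidium bromide displaced from hairpin DNA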
NR3A LBD binder = modulators (binders) of human NR3A ligand-binding domain. 2.5% of 340,000 active. Tm shift relative to glycine control, % at 25 µM. AID 1259313. NR3A LBD differential scanning fluorimetry, Tm shift; 0% = protein alone, 100% = glycine-bound protein;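 active = melting temperature shift of at least 10% of the positive control shift, at one fixed dose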
HCV NS3 hel inh = HCV NS3 helicase inhibition; AID 1800; NS3 helicase DNA unwinding, Cy5 molecular beacon fluorescence; inhibition, % at 10.9 µM; 0.56% of 290,000 active;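 active = inhibition above the mean of all tested compounds plus 3 SD, set per campaign, cut at about 35% in these data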;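 also: 0% = DMSO wells and 100% = thioflavine S control wells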
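System: HCV NS3 helicase fragment; control set: DMSO and thioflavine S; technique: Cy5 fluorescence at 0 and 60 min, beacon hairpin quenching; reagent: beacon DNA duplex substrate plus ATP; replicates: singlicate; schedule: 1 h reaction at 25 °C, ATP-initiated; medium: MOPS buffer pH 6.5 with MgCl2, DTT, Tween20, BSA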
FGF22 binding = FGF22 (human) thermal shift binding. Q9HCT0. recombinant FGF22 thermal shift, SYPRO orange fluorescence; percent of sucrose octasulfate shift, DMSO zero. activity (Tm shift, normalised), % at 9.99 µM. 1.5% of 340,000 active;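 active = mean Tm shift, scaled 0 neutral to 100 positive control, at about 1.3% or above, every replicate too, limit read from the data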
Target sequence (Q9HCT0 whole entry, looked up): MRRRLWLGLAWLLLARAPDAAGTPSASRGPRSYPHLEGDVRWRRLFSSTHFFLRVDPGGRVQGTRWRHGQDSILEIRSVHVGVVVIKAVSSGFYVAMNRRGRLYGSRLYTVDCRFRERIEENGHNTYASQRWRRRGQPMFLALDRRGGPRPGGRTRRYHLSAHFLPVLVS
* marks the source's active call; other numbers are inactive results; x = no result shown.

SMILES	EBNA-1 inhibitor	ZTA counter	FID counter	NR3A LBD binder	HCV NS3 hel inh	FGF22 binding
C[C@H]1CN([C@@H](C)CO)C(=O)c2cccc(NC(=O)c3cnccn3)c2O[C@H]1CN(C)CC1CC1	x	x	x	x	x	0
CCCN(C)C[C@H]1OCCCC[C@@H](C)Oc2ccc(NS(=O)(=O)c3cccs3)cc2C(=O)N([C@@H](C)CO)C[C@@H]1C	x	x	x	x	x	0
N#Cc1ccc(CO/N=C/c2ccccc2)cc1	8	-4	-7	-2	2	44*
Cc1occc(=O)c1OC(=O)Nc1ccc(Cl)c(Cl)c1	4	7	4	38*	6	0
Cc1cc(NN)nc2ccc(Cl)cc12	-5	-3	-3	12*	18	0
CC(C)c1ccc(S(=O)(=O)Nc2ccc(SC(F)F)cc2)cc1	-3	-10	-4	13*	-13	x
CCCCc1ccc(NC(=S)N2CCN(c3ccccn3)CC2)cc1	-8	-14	-14	-1	-5	0
CSc1ccccc1C(=O)Nc1ccc2c(c1)CCC2	3	11	-14	10*	-5	0
COc1cccc(S(=O)(=O)N(C)C[C@H]2Oc3ncc(C#CCN(C)C)cc3C(=O)N([C@H](C)CO)C[C@H]2C)c1	x	x	x	x	x	0
Cc1c(Cl)cccc1NC(=S)N(CCCN1CCOCC1)Cc1cccs1	9	8	-10	17*	10	x
CCCNC(=O)C(Cc1ccccc1)NC(=O)c1ccccc1 (stereo unspecified)	x	-2	x	-1	x	0
COc1ccc(C2CC(c3ccc4ccccc4c3)=NN2C(=O)CNC2CCCCC2)cc1 (stereo unspecified)	-9	-4	27	-1	-70	0
Oc1ccccc1C=NNC(=S)NN=Cc1ccccc1O	x	x	x	27*	x	0
COc1ccc(OC)c(-c2csc(NC(=O)CSc3ccc([N+](=O)[O-])cc3)n2)c1	10	9	5	12*	2	0
Cc1ccc(C)c(NC(=O)c2cc(-c3cc(C)ccc3O)n[nH]2)c1	7	2	-10	15*	-6	0
Cc1nc(NC(=O)CCl)sc1C(=O)N(C)C	-4	5	2	1	-1	43*
CCOc1ccc2oc(C(=O)Nc3nccs3)c(C)c2c1	x	x	x	1	x	0
COc1cc(/C=N/NS(=O)(=O)c2ccc3ccccc3c2)ccc1OCCN1CCOCC1	-13	-5	-5	15*	-21	x
CCCC#Cc1ccc([C@H]2[C@@H](C#N)N(C(=O)C3CCCC3)[C@H]2CO)cc1	x	x	x	x	x	0
CCc1nc2ccc(C(=O)N3CCN(c4ccccc4)CC3)cc2nc1CC	11	17	-62	0	-10	0
COc1ccc2c3c(n(C)c2c1)[C@@H](CO)NCC31CN(C(=O)Nc2ccc(F)cc2F)C1	x	x	x	x	x	0
CN(C)CC(=O)N[C@@H]1C=C[C@H](CC(=O)NCCN2CCCCC2)O[C@H]1CO	x	x	x	x	x	0
CC=Cc1ccc2n(c1=O)C[C@@H]1[C@@H](CO)[C@H](C(=O)N(C)C)N(CC3CCCCC3)[C@H]21 (mixture of isomers)	x	x	x	x	x	0
C[C@@H]1CN([C@H](C)CO)C(=O)c2cccc(N(C)C)c2O[C@H]1CN(C)Cc1ccc(C(=O)Nc2ccccc2N)cc1	x	x	x	x	x	0
Cc1ccc(-c2nc(NCCN3CCOCC3)c3ccccc3n2)cc1	3	0	46*	-2	-3	x
COc1ccc(Cl)cc1-c1cc(C(=O)Nc2ccc(Br)cc2)[nH]n1	x	x	x	x	x	0
COc1ccc(-c2nc(SCC(=O)Nc3cc(C)on3)n[nH]2)cc1	-13	-8	-3	10*	3	x
O=C(O)CCSc1nc2ccc(Br)cc2[nH]1	-12	8	0	13*	-7	x
COc1ccccc1-c1cn(S(=O)(=O)c2ccc(C)cc2)nc1N	-5	1	-11	-8	-8	x
